Measurements reported in ChEMBL document CHEMBL5696442, “Discovery of type II inhibitors of TGFβ-activated kinase 1 (TAK1) and mitogen-activated protein kinase kinase kinase kinase 2 (MAP4K2)” (J Med Chem, 2015).

Experiments:
[1] = biological target: MAP/microtubule affinity-regulating kinase 3 (Homo sapiens) (UniProt P27448); experiment: Inhibition of MARK3 Lys2 labeling site in human A-375 cells at 0.05 uM by KiNativ Profiling analysis relative to control; type: cell-based
[2] = biological target: TRAF2 and NCK-interacting protein kinase (Homo sapiens) (UniProt Q9UKE5); experiment: Inhibition of ZC2/TNIK Lys1 labeling site in human A-375 cells at 0.05 uM by KiNativ Profiling analysis relative to control; type: cell-based
Chain of TRAF2 and NCK-interacting protein kinase (Homo sapiens) (Q9UKE5 whole entry, looked up, the tested form may be a part): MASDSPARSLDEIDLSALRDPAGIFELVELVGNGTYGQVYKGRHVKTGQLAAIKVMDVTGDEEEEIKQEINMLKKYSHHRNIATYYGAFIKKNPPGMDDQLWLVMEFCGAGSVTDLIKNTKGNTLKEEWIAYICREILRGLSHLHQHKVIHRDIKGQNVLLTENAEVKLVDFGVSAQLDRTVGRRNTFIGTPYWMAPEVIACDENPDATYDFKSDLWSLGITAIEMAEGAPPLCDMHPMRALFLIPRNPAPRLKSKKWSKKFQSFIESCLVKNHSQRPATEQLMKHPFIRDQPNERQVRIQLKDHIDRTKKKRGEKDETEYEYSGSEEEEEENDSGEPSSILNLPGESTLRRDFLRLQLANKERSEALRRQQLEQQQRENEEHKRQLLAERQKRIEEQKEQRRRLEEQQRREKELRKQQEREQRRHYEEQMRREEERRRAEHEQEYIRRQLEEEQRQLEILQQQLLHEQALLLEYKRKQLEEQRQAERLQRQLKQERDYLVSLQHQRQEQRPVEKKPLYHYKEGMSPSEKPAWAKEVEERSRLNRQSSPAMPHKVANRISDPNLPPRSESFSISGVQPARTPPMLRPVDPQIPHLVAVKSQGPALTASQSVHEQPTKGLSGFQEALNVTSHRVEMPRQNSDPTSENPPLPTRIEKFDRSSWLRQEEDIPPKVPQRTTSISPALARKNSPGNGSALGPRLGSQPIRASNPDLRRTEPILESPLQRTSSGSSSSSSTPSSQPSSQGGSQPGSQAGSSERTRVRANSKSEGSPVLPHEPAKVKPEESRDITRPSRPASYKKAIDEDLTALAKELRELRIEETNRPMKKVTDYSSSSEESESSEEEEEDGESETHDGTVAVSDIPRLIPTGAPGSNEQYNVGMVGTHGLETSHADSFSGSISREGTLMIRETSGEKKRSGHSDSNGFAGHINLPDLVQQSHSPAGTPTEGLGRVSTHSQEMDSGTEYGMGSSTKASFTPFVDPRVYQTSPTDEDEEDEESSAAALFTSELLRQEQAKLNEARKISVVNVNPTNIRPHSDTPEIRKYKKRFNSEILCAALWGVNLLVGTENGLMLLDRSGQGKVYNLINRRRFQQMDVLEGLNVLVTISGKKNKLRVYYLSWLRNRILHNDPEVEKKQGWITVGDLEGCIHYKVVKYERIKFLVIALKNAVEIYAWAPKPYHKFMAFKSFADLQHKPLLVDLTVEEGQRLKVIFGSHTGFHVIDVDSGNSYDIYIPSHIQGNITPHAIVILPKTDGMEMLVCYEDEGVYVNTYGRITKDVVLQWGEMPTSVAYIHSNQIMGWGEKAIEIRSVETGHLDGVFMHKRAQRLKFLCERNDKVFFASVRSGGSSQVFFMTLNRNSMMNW

[3] = biological target: Ribosomal protein S6 kinase alpha-1 (Homo sapiens) (UniProt Q15418); experiment: Inhibition of RSK1 Protein Kinase Domain in human A-375 cells at 0.5 uM by KiNativ Profiling analysis relative to control; type: cell-based
Outline: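 Live A375 melanoma cells treated with compound at 5 or 0.5 μM, then lysed. Lysate kinases were labeled with a lysine-reactive ATP or ADP-biotin probe. Inhibition was read as protection of labeling sites from the probe.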

[4] = biological target: Serine/threonine-protein kinase WNK1 (Homo sapiens) (UniProt Q9H4A3); experiment: Inhibition of Wnk1 ATP Loop labeling site in human A-375 cells at 5 uM by KiNativ Profiling analysis relative to control; type: cell-based
Chain of Serine/threonine-protein kinase WNK1 (Homo sapiens) (Q9H4A3 whole entry, looked up): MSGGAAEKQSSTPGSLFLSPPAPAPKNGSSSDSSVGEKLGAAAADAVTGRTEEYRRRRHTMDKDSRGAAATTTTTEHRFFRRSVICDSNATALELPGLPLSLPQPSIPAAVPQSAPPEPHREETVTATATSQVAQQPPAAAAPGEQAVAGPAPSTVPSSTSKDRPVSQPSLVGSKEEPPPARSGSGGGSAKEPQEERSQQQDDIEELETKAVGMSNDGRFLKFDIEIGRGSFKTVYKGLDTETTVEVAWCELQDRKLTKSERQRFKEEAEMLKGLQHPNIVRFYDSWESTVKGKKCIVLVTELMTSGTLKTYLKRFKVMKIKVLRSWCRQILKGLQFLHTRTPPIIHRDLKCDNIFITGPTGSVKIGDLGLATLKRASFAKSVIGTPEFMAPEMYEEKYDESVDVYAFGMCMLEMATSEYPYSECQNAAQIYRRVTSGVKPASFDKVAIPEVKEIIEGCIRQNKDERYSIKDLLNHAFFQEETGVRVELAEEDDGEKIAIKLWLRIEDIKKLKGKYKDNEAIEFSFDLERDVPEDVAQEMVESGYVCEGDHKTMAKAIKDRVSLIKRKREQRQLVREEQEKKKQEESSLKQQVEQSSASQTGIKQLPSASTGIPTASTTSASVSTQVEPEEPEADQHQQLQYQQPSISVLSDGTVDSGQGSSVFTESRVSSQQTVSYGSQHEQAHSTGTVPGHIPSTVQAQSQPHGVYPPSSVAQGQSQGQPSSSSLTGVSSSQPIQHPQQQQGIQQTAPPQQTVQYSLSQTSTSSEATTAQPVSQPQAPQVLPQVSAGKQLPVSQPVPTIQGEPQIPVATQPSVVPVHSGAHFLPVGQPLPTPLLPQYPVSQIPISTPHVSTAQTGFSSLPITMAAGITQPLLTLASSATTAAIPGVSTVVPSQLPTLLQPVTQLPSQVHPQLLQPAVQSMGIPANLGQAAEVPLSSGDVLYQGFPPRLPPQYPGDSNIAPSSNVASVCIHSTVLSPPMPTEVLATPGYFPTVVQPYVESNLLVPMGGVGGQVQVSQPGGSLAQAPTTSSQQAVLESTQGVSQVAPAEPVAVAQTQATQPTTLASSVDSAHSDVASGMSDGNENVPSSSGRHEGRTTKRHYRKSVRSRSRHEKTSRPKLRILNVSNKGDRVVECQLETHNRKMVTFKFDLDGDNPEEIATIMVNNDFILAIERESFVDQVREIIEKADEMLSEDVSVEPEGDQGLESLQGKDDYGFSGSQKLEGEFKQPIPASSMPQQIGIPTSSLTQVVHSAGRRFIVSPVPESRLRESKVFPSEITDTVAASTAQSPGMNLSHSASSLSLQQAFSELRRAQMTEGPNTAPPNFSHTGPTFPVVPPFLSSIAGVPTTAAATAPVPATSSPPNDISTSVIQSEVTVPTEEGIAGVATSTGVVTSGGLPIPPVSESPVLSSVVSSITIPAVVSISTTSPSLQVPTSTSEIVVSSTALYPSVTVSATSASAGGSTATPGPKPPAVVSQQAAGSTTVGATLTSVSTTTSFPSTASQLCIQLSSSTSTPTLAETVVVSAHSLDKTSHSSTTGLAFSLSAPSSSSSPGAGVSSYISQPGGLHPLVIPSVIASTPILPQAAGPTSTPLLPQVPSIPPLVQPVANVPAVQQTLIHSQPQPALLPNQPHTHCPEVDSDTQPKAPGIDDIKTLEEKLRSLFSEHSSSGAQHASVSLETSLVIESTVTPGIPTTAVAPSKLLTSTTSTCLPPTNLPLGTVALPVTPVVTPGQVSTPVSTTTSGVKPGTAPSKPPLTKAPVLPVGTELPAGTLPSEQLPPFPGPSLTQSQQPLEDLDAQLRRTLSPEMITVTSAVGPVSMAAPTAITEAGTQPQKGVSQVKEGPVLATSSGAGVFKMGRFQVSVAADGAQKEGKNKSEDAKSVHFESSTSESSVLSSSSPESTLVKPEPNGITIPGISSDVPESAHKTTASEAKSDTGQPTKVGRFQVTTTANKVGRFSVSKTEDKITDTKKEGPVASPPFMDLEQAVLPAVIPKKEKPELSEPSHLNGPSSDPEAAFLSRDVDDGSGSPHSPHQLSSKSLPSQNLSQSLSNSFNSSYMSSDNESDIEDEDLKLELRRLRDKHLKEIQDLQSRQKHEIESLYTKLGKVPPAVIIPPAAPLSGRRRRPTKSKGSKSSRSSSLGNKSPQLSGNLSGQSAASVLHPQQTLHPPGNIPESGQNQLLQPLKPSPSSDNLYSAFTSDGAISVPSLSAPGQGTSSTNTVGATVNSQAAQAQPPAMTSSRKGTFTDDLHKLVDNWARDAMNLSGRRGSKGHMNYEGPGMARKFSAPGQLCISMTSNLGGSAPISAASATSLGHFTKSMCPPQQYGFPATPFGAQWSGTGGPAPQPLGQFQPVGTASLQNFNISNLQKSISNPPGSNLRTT

[5] = biological target: 5'-AMP-activated protein kinase catalytic subunit alpha-1 (Homo sapiens) (UniProt Q13131); experiment: Inhibition of AMPKa1 ATP Loop labeling site in human A-375 cells at 0.5 uM by KiNativ Profiling analysis relative to control; type: cell-based
Chain of 5'-AMP-activated protein kinase catalytic subunit alpha-1 (Homo sapiens) (Q13131 whole entry, looked up): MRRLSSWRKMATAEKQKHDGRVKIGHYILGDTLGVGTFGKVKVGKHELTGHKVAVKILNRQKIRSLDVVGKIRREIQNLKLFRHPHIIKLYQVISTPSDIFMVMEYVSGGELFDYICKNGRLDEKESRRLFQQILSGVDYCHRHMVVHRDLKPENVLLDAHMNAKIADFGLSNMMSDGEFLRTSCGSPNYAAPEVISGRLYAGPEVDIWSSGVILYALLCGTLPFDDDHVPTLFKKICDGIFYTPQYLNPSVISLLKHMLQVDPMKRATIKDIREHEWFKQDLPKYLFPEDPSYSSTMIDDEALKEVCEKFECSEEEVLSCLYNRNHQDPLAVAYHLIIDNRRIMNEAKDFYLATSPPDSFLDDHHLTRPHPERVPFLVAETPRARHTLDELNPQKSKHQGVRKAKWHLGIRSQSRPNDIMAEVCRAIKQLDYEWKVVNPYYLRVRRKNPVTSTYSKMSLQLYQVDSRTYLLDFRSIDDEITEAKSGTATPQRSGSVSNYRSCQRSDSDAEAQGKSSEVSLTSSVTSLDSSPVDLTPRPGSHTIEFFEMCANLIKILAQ
Outline: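 Live A375 melanoma cells were treated with compound at 5 or 0.5 μM, then lysed. The lysates were labeled with a lysine-reactive ATP or ADP-biotin probe. Kinase protection from probe labeling was measured by KiNativ.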

[6] = biological target: T1, Mixed lineage kinase domain-like protein (Homo sapiens) (UniProt Q8NB16); experiment: Inhibition of MLKL Lys1 labeling site in human A-375 cells at 0.5 uM by KiNativ Profiling analysis relative to control; type: cell-based
T1 sequence (whole entry): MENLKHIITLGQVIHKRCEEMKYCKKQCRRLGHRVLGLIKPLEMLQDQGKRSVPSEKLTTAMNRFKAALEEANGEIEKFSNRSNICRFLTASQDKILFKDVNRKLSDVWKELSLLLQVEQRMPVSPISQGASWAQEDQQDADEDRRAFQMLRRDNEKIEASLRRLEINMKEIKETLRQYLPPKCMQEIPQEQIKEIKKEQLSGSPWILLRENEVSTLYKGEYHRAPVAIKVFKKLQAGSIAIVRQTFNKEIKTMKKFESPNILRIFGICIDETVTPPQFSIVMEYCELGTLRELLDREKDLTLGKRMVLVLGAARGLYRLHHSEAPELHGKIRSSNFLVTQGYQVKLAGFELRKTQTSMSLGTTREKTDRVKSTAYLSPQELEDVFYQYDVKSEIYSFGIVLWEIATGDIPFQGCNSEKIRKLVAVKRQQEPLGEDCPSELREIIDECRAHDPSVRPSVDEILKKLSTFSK

[7] = biological target: T2, Serine/threonine-protein kinase TBK1 (Homo sapiens) (UniProt Q9UHD2); experiment: Inhibition of TBK1 Lys1 labeling site in human A-375 cells at 5 uM by KiNativ Profiling analysis relative to control; type: cell-based
T2 sequence (whole entry): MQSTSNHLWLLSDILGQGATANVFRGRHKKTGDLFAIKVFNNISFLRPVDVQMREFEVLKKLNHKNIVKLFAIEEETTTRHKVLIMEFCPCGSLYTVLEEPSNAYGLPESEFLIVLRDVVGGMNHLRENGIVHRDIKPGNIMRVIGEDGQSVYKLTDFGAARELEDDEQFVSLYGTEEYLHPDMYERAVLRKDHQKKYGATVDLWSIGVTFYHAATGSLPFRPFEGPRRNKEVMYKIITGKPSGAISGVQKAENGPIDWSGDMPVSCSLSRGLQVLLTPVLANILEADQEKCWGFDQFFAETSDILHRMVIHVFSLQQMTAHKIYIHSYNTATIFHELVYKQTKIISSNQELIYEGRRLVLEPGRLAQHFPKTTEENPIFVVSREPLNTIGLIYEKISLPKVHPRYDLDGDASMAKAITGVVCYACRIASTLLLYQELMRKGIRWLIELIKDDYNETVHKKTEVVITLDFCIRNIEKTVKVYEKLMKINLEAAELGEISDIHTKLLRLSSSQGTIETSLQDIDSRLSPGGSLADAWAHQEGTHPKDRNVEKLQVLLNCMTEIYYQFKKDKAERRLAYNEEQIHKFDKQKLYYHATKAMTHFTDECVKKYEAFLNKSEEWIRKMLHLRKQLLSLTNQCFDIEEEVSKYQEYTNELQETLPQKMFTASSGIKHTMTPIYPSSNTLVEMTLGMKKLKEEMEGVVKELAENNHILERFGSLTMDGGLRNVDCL

[8] = biological target: T3, Inhibitor of nuclear factor kappa-B kinase subunit epsilon (Homo sapiens) (UniProt Q14164); experiment: Inhibition of IKKe Lys2 labeling site in human A-375 cells at 0.5 uM by KiNativ Profiling analysis relative to control; type: cell-based
T3 sequence (whole entry): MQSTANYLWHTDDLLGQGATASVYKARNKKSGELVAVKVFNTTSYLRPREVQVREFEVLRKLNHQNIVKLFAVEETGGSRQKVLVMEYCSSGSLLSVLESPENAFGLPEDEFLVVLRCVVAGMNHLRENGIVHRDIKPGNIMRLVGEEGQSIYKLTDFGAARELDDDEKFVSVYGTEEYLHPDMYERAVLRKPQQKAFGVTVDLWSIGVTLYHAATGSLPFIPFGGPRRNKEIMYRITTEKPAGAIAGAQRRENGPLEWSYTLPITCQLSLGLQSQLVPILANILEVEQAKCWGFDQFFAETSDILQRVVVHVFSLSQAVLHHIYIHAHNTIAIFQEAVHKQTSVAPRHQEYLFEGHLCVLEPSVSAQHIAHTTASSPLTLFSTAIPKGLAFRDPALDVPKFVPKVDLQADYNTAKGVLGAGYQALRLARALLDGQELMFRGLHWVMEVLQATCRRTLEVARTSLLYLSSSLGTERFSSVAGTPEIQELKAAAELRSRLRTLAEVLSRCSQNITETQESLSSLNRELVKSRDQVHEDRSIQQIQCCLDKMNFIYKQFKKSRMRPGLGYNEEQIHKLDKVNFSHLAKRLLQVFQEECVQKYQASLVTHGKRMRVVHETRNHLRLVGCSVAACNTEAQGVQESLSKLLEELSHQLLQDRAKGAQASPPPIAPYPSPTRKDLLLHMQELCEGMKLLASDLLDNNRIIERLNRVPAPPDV

[9] = Half life in Swiss albino mouse at 1 mg/kg, iv measured upto 24 hrs by LC/MS/MS analysis; type: ADME, organism-based; conditions: in vivo
Outline: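 Male Swiss albino mice. […] Blood was taken into K2EDTA from three mice per time point, from 0 to 24 h. Plasma was precipitated with acetonitrile and analysed by LC/MS/MS (LLOQ 1.138 ng/mL).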

Chain of MAP/microtubule affinity-regulating kinase 3 (Homo sapiens) (P27448 whole entry, looked up): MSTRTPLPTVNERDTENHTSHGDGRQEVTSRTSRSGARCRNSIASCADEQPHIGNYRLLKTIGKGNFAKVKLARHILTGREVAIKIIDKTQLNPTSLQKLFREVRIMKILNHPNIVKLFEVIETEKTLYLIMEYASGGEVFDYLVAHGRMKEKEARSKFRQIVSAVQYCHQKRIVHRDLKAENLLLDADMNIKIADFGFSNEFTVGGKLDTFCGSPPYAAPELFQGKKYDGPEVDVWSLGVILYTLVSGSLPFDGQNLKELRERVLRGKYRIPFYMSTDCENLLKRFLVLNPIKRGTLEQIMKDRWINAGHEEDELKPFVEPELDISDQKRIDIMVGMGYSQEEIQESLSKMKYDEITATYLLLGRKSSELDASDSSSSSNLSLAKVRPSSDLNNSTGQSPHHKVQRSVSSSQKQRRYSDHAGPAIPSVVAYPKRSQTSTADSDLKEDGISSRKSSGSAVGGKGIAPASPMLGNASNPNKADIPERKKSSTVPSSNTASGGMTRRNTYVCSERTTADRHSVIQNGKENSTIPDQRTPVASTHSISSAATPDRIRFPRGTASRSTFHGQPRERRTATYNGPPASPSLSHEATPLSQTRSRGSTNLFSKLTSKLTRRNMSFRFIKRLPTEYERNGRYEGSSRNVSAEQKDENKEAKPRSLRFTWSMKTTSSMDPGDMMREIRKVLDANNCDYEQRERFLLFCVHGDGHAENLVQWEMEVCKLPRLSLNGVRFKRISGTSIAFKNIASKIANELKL

SMILES	inhibition [1] [%]	inhibition [2] [%]	inhibition [3] [%]	inhibition [4] [%]	inhibition [5] [%]	inhibition [6] [%]	inhibition [7] [%]	inhibition [8] [%]	t1/2 [9] [h]
CCN1CCN(Cc2ccc(NC(=O)c3ccc(C)c(Oc4ccnc5[nH]ccc45)c3)cc2C(F)(F)F)CC1	19.5	42.6	0.9	13.1	-0.8	7.8	13.2	35.7	2.03
CCN1CCN(Cc2ccc(NC(=O)c3ccc(C)c(/C=C/c4cnc5[nH]ccc5c4OC)c3)cc2C(F)(F)F)CC1	11.6	57.6	3.2	13.7	-2.7	20.1	42.7	16.9	4.66
